# In ChEMBL document CHEMBL4765239, “Discovery of a Novel Highly Selective Histamine H4 Receptor Antagonist for the Treatment of Atopic Dermatitis” (J Med Chem, 2018):
# Columns and labels:
# [1] = Intrinsic clearance in CD1 mouse liver microsomes at 5 uM incubated upto 30 mins in presence of NADPH by UPLC-UV analysis; type: ADME, Microsome; details: read-out: CLH
# Summary of the method: (§1)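 Test compound at 5 µM incubated with pooled CD-1 mouse or human liver microsomes plus 1 mM NADPH. Remaining compound measured by UPLC-UV at 0, 10, 20 and 30 min. CLint derived from the first-order elimination rate constant, normalized to microsomal protein.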
# [2] = Intrinsic clearance in human liver microsomes at 5 uM incubated upto 30 mins in presence of NADPH by UPLC-UV analysis; type: ADME, Microsome; details: read-out: CLH; summary of the method: as §1
# [3] = Solubility of compound in SGF at pH 1.2 incubated for 2 hrs by UPLC-UV analysis; type: physicochemical
# Summary of the method: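 Compound incubated at 37 °C in FaSSIF (pH 6.5) for 0.5 h or in SGF (pH 1.2) for 2 h. Filtered through 0.45 µm, concentration measured by UPLC-UV.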
# [4] = Solubility of compound in FaSSIF at pH 6.5 incubated for 0.5 hrs by UPLC-UV analysis
# [5] = target: Histamine H3 receptor (Homo sapiens, UniProt Q9Y5N1); experiment: Displacement of [3H]-N-alpha-methylhistamine from recombinant human histamine H3 receptor expressed in CHO-K1 cell membranes measured after 30 mins by microbeta scintillation counting method; set-up: species or system Cell membrane
# Chain of Histamine H3 receptor (Q9Y5N1 whole entry): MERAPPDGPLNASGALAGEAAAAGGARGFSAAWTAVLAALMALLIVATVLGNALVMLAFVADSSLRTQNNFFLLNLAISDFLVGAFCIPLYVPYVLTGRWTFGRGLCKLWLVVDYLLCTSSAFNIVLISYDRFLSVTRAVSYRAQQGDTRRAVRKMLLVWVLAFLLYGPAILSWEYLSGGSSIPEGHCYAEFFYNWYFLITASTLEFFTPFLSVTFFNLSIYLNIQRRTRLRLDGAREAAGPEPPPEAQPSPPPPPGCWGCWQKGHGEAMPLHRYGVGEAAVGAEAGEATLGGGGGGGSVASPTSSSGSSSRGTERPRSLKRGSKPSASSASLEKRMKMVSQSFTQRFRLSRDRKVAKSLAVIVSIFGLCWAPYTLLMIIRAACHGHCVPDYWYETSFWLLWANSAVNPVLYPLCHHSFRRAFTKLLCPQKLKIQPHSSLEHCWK
# Summary of the method: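 Competitive binding on CHO-K1 membranes expressing human H3R ([3H]Nα-methylhistamine) or mouse H4R ([3H]histamine). Run in 50 mM Tris-HCl pH 7.4 for 30 min at 27 °C, then filtered onto 0.5% PEI-treated glass fiber and washed three times with ice-cold buffer. Bound radioactivity read by liquid scintillation counting.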
# [6] = target: T1, 5-hydroxytryptamine receptor 3A (Homo sapiens) (UniProt P46098); experiment: Displacement of [3H]BRL 43694 from human recombinant 5-HT3 receptor at 10 uM after 120 mins by scintillation counting analysis relative to control
# T1 sequence (whole entry): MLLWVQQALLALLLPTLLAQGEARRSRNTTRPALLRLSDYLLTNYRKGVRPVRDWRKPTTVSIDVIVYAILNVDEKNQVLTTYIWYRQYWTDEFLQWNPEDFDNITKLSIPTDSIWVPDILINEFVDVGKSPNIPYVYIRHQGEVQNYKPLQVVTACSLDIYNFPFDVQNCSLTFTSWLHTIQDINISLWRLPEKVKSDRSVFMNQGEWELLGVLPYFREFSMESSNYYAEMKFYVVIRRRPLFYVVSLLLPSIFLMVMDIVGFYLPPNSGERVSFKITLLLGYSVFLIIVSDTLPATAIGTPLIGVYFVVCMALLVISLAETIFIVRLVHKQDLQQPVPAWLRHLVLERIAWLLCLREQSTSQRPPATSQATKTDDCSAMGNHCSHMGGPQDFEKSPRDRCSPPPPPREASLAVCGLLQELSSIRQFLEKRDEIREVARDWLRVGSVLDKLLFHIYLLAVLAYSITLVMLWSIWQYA
# [7] = target: Histamine H4 receptor (Homo sapiens, UniProt Q9H3N8); experiment: Displacement of [3H]-histamine from recombinant human histamine H4 receptor expressed in CHO-K1 cell membranes measured after 30 mins by microbeta scintillation counting method; set-up: species or system Cell membrane
# Chain of Histamine H4 receptor (Q9H3N8 whole entry): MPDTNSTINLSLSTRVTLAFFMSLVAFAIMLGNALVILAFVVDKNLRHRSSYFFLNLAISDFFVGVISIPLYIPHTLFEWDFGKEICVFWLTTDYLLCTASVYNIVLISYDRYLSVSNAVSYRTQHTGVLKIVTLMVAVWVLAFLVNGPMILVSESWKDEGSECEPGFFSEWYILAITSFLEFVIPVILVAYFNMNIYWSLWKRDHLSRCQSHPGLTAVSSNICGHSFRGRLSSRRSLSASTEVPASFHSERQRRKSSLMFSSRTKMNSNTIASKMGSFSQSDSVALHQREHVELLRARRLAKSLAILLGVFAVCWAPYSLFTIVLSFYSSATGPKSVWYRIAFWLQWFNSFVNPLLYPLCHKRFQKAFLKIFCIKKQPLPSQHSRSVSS
# [8] = Lipophilicity, logD of the compound at pH 7.4; type: physicochemical; details: buffer
# [9] = Cmax in ICR mouse at 50 mg/kg, po measured upto 24 hrs by LC-MS/MS analysis; type: ADME, organism-based; set-up: route oral, dose 50 mg/kg, time <=24; details: in vivo
# Summary of the method: (§2)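 Female ICR mice, n=3 per group, given test compound orally. Blood sampled at 0.5, 1, 2, 4, 7 and 24 h post dose; plasma levels quantified by LC-MS/MS. Parameters from non-compartmental analysis.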
# [10] = Tmax in ICR mouse at 50 mg/kg, po measured upto 24 hrs by LC-MS/MS analysis; type: ADME, organism-based; details: in vivo; summary of the method: as §2
# [11] = AUC (all) in ICR mouse at 50 mg/kg, po measured upto 24 hrs by LC-MS/MS analysis; type: ADME, organism-based; set-up: route oral, dose 50 mg/kg, time <=24; details: in vivo; summary of the method: as §2
# [12] = Basicity constant, pKa of the compound; type: physicochemical
# [13] = target: T2, 5-hydroxytryptamine receptor 3A (Homo sapiens, UniProt P46098); experiment: Displacement of [3H]BRL 43694 from human recombinant 5-HT3 receptor after 120 mins by scintillation counting analysis
# T2 sequence (P46098 whole entry): T1 sequence (whole entry)
SMILES,microsomal CLint at 5 µM [1],microsomal CLint at 5 µM [2],solubility at 2 h [3],solubility at 0.5 h [4],IC50 [5],IC50 [7],other results
CN1CCN(c2nc3ncc(C#N)cc3n3cnnc23)CC1,2.8 µL/min/mg,3.49 µL/min/mg,1740 µg/mL,417 µg/mL,–,–,–
CN1CCN(c2nc3ncc(Cl)cc3c3ncnn23)CC1,–,–,–,–,75 µM,–,inhibition ([6]; filed as antagonist): 96%
Clc1cnc2nc(N3CCCNCC3)c3nncn3c2c1,–,–,–,–,–,> 10 µM,–
CN1CCN(c2cc3ccc(Cl)cc3n3cnnc23)CC1,8.43 µL/min/mg,0.86 µL/min/mg,> 2000 µg/mL,> 2000 µg/mL,> 100 µM,6.2 µM,–
CN1CCN(c2nc3ncc(Br)cc3n3cnnc23)CC1,3.13 µL/min/mg,1.64 µL/min/mg,1930 µg/mL,679 µg/mL,71 µM,–,–
CN1CCN(c2nc3ccc(Cl)cc3n3cnnc23)CC1,29.1 µL/min/mg,5.83 µL/min/mg,> 2000 µg/mL,227 µg/mL,4.4 µM,–,IC50 ([7]; cho-k1): 0.022 µM; logD [8]: 2.12; Cmax [9]: 676 ng/mL; Tmax [10]: 40.2 min; AUC at 24 h [11]: 1680 ng·h/mL
CN(C)C1CN(c2nc3ncc(Cl)cc3n3cnnc23)C1,–,–,–,–,–,1.2 µM,inhibition ([6]; filed as antagonist): 77.5%
CNC1CN(c2nc3ncc(Cl)cc3n3cnnc23)C1,–,–,–,–,–,0.065 µM,inhibition ([6]; filed as antagonist): 50%
CCOc1nc2nc(N3CCN(C)CC3)c3nncn3c2cc1Cl,3.56 µL/min/mg,3.28 µL/min/mg,–,–,–,0.52 µM,–
CN1CCN(C(=O)c2cc3cc(Cl)ccc3[nH]2)CC1 [JNJ-7777120],128 µL/min/mg,6.5 µL/min/mg,1410 µg/mL,378 µg/mL,> 100 µM,–,–
CN1CCN(c2nc3ccc([N+](=O)[O-])cc3n3cnnc23)CC1,10.4 µL/min/mg,2.63 µL/min/mg,1900 µg/mL,80.2 µg/mL,41 µM,0.17 µM,–
CN1CCN(c2nc3ncccc3n3cnnc23)CC1,5.36 µL/min/mg,0.61 µL/min/mg,> 2000 µg/mL,> 2000 µg/mL,–,3 µM,–
CN1CCN(c2nc3ncc(Cl)cc3n3cnnc23)CC1,1.98 µL/min/mg,0.6 µL/min/mg,> 2000 µg/mL,1240 µg/mL,–,0.077 µM,logD [8]: 0.95; inhibition ([6]; filed as antagonist): 100%; pKa [12]: 9.9; IC50 [13]: 0.057 µM; Cmax [9]: 4630 ng/mL; Tmax [10]: 30 min; AUC at 24 h [11]: 23600 ng·h/mL
CN1CCN(c2nc3ncc(Br)cc3n3nnnc23)CC1,–,–,–,–,49 µM,–,inhibition ([6]; filed as antagonist): 89%
Cc1cnc2nc(N3CCN(C)CC3)c3nncn3c2c1,2.91 µL/min/mg,5.17 µL/min/mg,2000 µg/mL,1900 µg/mL,–,–,–
CN1CCN(c2nc3ncc(C(F)(F)F)cc3n3cnnc23)CC1,2.05 µL/min/mg,1.31 µL/min/mg,> 2000 µg/mL,1230 µg/mL,43 µM,–,–
CN[C@@H]1CCN(c2nc3ncc(Cl)cc3n3cnnc23)C1,–,–,–,–,–,4.1 µM,–
Cc1ccc2nc(N3CCN(C)CC3)c3nncn3c2c1,23.3 µL/min/mg,7.51 µL/min/mg,> 2000 µg/mL,1940 µg/mL,15 µM,0.57 µM,–

SMILES,microsomal CLint at 5 µM [1],microsomal CLint at 5 µM [2],solubility at 2 h [3],solubility at 0.5 h [4],IC50 [5],IC50 [7],other results
NC1CN(c2nc3ncc(Cl)cc3n3cnnc23)C1,–,–,–,–,–,5.2 µM,inhibition [6]: 24.5%
CNC1CN(c2nc3ncc(Cl)cc3c3ncnn23)C1,–,–,–,–,–,1.1 µM,inhibition [6]: 32%
CN1CCN(c2nc3ncc(Cl)cc3n3nnnc23)CC1,–,–,–,–,73 µM,–,inhibition ([6]; filed as antagonist): 85%
CN1CCN(c2nc3nc(OCC(F)(F)F)c(Cl)cc3n3cnnc23)CC1,4.94 µL/min/mg,5.72 µL/min/mg,–,–,–,–,–
CN(C)[C@@H]1CCN(c2nc3ncc(Cl)cc3n3cnnc23)C1,–,–,–,–,–,4.8 µM,–
Clc1cnc2nc(N3CCNCC3)c3nncn3c2c1,–,–,–,–,–,–,pKa [12]: 8.9
CN1CCCN(c2nc3ncc(Cl)cc3n3cnnc23)CC1,–,–,–,–,11 µM,2.9 µM,–
Clc1cnc2nc(N3CCN4CCCC4C3)c3nncn3c2c1 (configuration not stated),–,–,–,–,24 µM,0.052 µM,–
CN1CCN(c2nc3ccccc3n3cnnc23)CC1,73.1 µL/min/mg,11.5 µL/min/mg,> 2000 µg/mL,1190 µg/mL,> 100 µM,2.3 µM,–
N[C@@H]1CCN(c2nc3ncc(Cl)cc3n3cnnc23)C1,–,–,–,–,–,6.3 µM,–
CN1CCN(c2nc3nc(C#N)c(Cl)cc3n3cnnc23)CC1,0.69 µL/min/mg,1.63 µL/min/mg,–,–,36 µM,–,–
Clc1cnc2nc(N3CC4CCCNC4C3)c3nncn3c2c1 (configuration not stated),–,–,–,–,–,> 10 µM,–
Cc1c(Br)cnc2nc(N3CCN(C)CC3)c3nncn3c12,7.62 µL/min/mg,3.84 µL/min/mg,1800 µg/mL,583 µg/mL,24 µM,–,–
CNC1CN(c2nc3ncc(Cl)cc3n3nnnc23)C1,–,–,–,–,–,0.053 µM,inhibition [6]: 18%
CN1CCN(c2nc3ncc(I)cc3n3cnnc23)CC1,3.74 µL/min/mg,2.81 µL/min/mg,1250 µg/mL,126 µg/mL,–,–,–
Clc1cnc2nc(N3CCN(C4CC4)CC3)c3nncn3c2c1,–,–,–,–,–,> 10 µM,–
CN1CCN(c2nc3cccnc3n3cnnc23)CC1,50.2 µL/min/mg,8.21 µL/min/mg,1920 µg/mL,> 2000 µg/mL,–,3 µM,–
CN1CCN(c2nc3nc(Cl)c(Cl)cc3n3cnnc23)CC1,5.28 µL/min/mg,2.55 µL/min/mg,1950 µg/mL,163 µg/mL,–,–,–
